These results are taken from ChEMBL document CHEMBL1128485, “(E)-4-(2-[[3-(indol-5-yl)-1-oxo-2-butenyl]amino]phenoxy)butyric acid derivatives: a new class of steroid 5 alpha-reductase inhibitors in the rat prostate. 1” (J Med Chem, 1995).

For one assay, the target named is Steroid 5-alpha-reductase (Rattus norvegicus) (UniProt P24008+P31214). In words: (§1) Inhibitory activity against Steroid 5-alpha-reductase in prostates from male rats. The settings on record: Prostate gland; concentration not given here. More on the design: concentration or dose not given beside the values. In kind it is tissue-based. The method, boiled down: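 Ventral prostate from male Wistar rats (200–300 g), homogenized in ice-cold 0.32 M sucrose, 1 mM DTT, 20 mM sodium phosphate pH 6.5. Particulate pellet spun at 140000g, stored at –80 °C, used at 1 mg protein. Reaction run in 40 mM phosphate pH 6.5 with 1 mM DTT, 150 µM NADPH and 3 µM [14C]testosterone. Compounds added in ethanol. Incubated 37 °C, 20 min, extracted with ethyl acetate. [14C]T and DHT measured by TLC radioscan. IC50 given as mean ± SE of three experiments.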
Consider `C/C(=C\C(=O)Nc1ccccc1OCCCC(=O)O)c1ccc2c(ccn2C2CCCCC2)c1`, for which the inhibition worked out at 48%.

In the case of `C/C(=C\C(=O)N(C)c1ccccc1OCCCC(=O)O)c1ccc2c(ccn2C(C)c2ccccc2)c1` (stereo unspecified), the inhibition stood at 8%.

For the compound `C/C(=C\C(=O)Nc1cc(Cl)ccc1OCCCC(=O)O)c1ccc2c(ccn2C(c2ccccc2)c2ccccc2)c1`, the inhibition was 38%. `C/C(=C\C(=O)Nc1cc(C)ccc1OCCCC(=O)O)c1ccc2c(ccn2C(c2ccccc2)c2ccccc2)c1` returned an inhibition of 45%. The compound `C/C(=C\C(=O)Nc1ccccc1OCCCC(=O)O)c1ccc2c(ccn2C(C)c2ccc3ccccc3c2)c1` (stereo unspecified) yielded an inhibition of 26%.

Take `C/C(=C\C(=O)Nc1cc(F)ccc1OCCCC(=O)O)c1ccc2c(ccn2C(c2ccccc2)c2ccccc2)c1`: the inhibition turned out to be 52%.

In turn, `CCCC(CCC)n1ccc2cc(/C(C)=C/C(=O)Nc3cccc(OCCCC(=O)O)c3)ccc21` returned an inhibition of 19%. Same read-out and setting: the figure for `C/C(=C\C(=O)Nc1ccccc1OCCCC(=O)O)c1ccc2c(ccn2C2c3ccccc3CCc3ccccc32)c1` is 31%.

On to `CCCC(CCC)n1ccc2cc(/C(C)=C/C(=O)Nc3ccc(OCCCC(=O)O)cc3)ccc21`, for which the inhibition was determined as 28%.

The target of the next assay is T1, Steroid 5-alpha-reductase (Rattus norvegicus, UniProt P24008+P31214).
T1 sequence (P24008 whole entry): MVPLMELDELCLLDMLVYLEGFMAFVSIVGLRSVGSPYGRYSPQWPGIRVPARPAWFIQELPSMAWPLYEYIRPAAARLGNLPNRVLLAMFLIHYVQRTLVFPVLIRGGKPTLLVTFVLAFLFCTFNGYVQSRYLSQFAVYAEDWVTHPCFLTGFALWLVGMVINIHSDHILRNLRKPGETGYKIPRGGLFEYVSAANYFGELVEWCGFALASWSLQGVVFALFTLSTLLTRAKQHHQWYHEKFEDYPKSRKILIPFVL
T1 sequence (P31214 whole entry): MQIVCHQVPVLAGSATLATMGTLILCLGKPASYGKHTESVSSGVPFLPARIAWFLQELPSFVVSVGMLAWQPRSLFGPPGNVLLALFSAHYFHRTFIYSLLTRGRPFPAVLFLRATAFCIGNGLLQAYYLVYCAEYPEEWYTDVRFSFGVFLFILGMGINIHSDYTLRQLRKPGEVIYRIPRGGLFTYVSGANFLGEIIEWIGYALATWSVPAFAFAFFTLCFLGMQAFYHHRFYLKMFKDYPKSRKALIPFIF
The assay is described as §1. It is filed as tissue-based, Prostate gland.
Conditions: not given
The method, boiled down: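 Ventral prostate from male Wistar rats (200–300 g), homogenized in ice-cold 0.32 M sucrose, 1 mM DTT, 20 mM sodium phosphate pH 6.5. Particulate pellet spun at 140000g, stored at –80 °C, used at 1 mg protein. Compounds added in ethanol. Incubated 37 °C, 20 min, extracted with ethyl acetate. [14C]T and DHT measured by TLC radioscan. IC50 given as mean ± SE of three experiments.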
The compound `COc1ccc(C(c2ccc(OC)cc2)n2ccc3cc(/C(C)=C/C(=O)Nc4ccccc4OCCCC(=O)O)ccc32)cc1` displayed an IC50 of 9.8 nM. In turn, `C/C(=C\C(=O)Nc1ccccc1OCCCC(=O)O)c1ccc2c(ccn2C(c2ccccc2C)c2ccccc2C)c1` displayed a half-inhibitory concentration (IC50) of 19 nM.

`C/C(=C\C(=O)Nc1ccccc1OCCCC(=O)O)c1ccc2c(ccn2C(c2ccccc2)c2ccccn2)c1` (stereo unspecified): the half-inhibitory concentration (IC50) came to 37 nM. With `C/C(=C\C(=O)Nc1ccccc1OCCCC(=O)O)c1ccc2c(ccn2CC(C)(C)C)c1.Cc1ccccc1`, the IC50 was found to be 84 nM. On the same count and under the same terms, the figure for `CCCn1ccc2cc(/C(C)=C/C(=O)Nc3ccccc3OCCCC(=O)O)ccc21` is 190 nM. On the same count and under the same terms, the figure for `CC(C)=CCn1ccc2cc(/C(C)=C/C(=O)Nc3ccccc3OCCCC(=O)O)ccc21` is 120 nM; for `C/C(=C\C(=O)Nc1ccccc1OCCCC(=O)O)c1ccc2c(ccn2CC(C)C)c1` it is 160 nM; for `C/C(=C\C(=O)Nc1ccccc1OCCCC(=O)O)c1ccc2c(ccn2C(c2ccc(C)cc2)c2ccc(C)cc2)c1` it is 8.8 nM.

Compound `CCCCCC(CCCCC)n1ccc2cc(/C(C)=C/C(=O)Nc3ccccc3OCCCC(=O)O)ccc21` had a concentration for half-maximal inhibition (IC50) of 25 nM. `CCCCCCn1ccc2cc(/C(C)=C/C(=O)Nc3ccccc3OCCCC(=O)O)ccc21` had an IC50 of 77 nM. On to `C/C(=C\C(=O)Nc1ccccc1OCCCC(=O)O)c1ccc2c(ccn2C(c2ccccc2)c2cccnc2)c1` (stereo unspecified), for which the concentration for half-maximal inhibition (IC50) was 47 nM. `C/C(=C\C(=O)Nc1ccccc1OCCCC(=O)O)c1ccc2c(ccn2Cc2cccc(C)c2)c1` displayed a 50% inhibitory concentration (IC50) of 250 nM. Regarding `C/C(=C\C(=O)Nc1ccccc1OCCCC(=O)O)c1ccc2c(ccn2C)c1`, the IC50 is on record as 780 nM. On to `C/C(=C\C(=O)Nc1ccccc1OCCCC(=O)O)c1ccc2c(ccn2C(c2ccccc2)c2ccccc2)c1`, for which the IC50 amounted to 5.6 nM. In turn, `C/C(=C\C(=O)Nc1ccccc1OCCCC(=O)O)c1ccc2c(ccn2Cc2ccccc2C)c1` displayed an IC50 of 69 nM. `CCCC(C)n1ccc2cc(/C(C)=C/C(=O)Nc3ccccc3OCCCC(=O)O)ccc21` (stereo unspecified) returned a half-inhibitory concentration (IC50) of 7.8 nM.

Consider `C/C(=C\C(=O)Nc1cccc(F)c1OCCCC(=O)O)c1ccc2c(ccn2C(c2ccccc2)c2ccccc2)c1`, for which the IC50 was 15 nM. Consider `CCCCC(CCCC)n1ccc2cc(/C(C)=C/C(=O)Nc3ccccc3OCCCC(=O)O)ccc21`, for which the half-inhibitory concentration (IC50) is 21 nM. `C/C(=C\C(=O)Nc1ccccc1OCCCC(=O)O)c1ccc2c(ccn2Cc2ccc(C(F)(F)F)cc2)c1` gave an IC50 of 300 nM. The same measure, in the same setting: the figure for `C/C(=C\C(=O)Nc1ccc(F)cc1OCCCC(=O)O)c1ccc2c(ccn2C(c2ccccc2)c2ccccc2)c1` is 3.6 nM; for `COc1ccc(C(c2ccccc2)n2ccc3cc(/C(C)=C/C(=O)Nc4ccccc4OCCCC(=O)O)ccc32)cc1` (stereo unspecified) it is 8.8 nM; for `C/C(=C\C(=O)Nc1ccccc1OCCCC(=O)O)c1ccc2c(ccn2C(CC(C)C)c2ccccc2)c1` (stereo unspecified) it is 6.3 nM. Same read-out and setting: the figure for `C/C(=C\C(=O)Nc1ccccc1OCCCC(=O)O)c1ccc2c(ccn2Cc2ccc(C(C)(C)C)cc2)c1` is 170 nM; for `CCCC(CC)n1ccc2cc(/C(C)=C/C(=O)Nc3ccccc3OCCCC(=O)O)ccc21` (stereo unspecified) it is 9.3 nM; for `C/C(=C\C(=O)Nc1ccccc1OCCCC(=O)O)c1ccc2c(ccn2C(c2ccc(Cl)cc2)c2ccc(Cl)cc2)c1` it is 25 nM. `CCCCc1ccc(Cn2ccc3cc(/C(C)=C/C(=O)Nc4ccccc4OCCCC(=O)O)ccc32)cc1` showed an IC50 of 100 nM. The same measure, in the same setting: the figure for `COc1ccc(Cn2ccc3cc(/C(C)=C/C(=O)Nc4ccccc4OCCCC(=O)O)ccc32)cc1` is 480 nM. The same measure, in the same setting: under `C/C(=C\C(=O)Nc1ccccc1OCCCC(=O)O)c1ccc2c(ccn2Cc2ccc(F)cc2)c1` stands 97 nM. `CCCCn1ccc2cc(/C(C)=C/C(=O)Nc3ccccc3OCCCC(=O)O)ccc21` returned an IC50 of 43 nM.

The compound `C/C(=C\C(=O)Nc1ccccc1OCCCC(=O)O)c1ccc2c(ccn2C(c2ccccc2)c2ccncc2)c1` (stereo unspecified) gave an IC50 of 26 nM. `C/C(=C\C(=O)Nc1ccccc1OCCCC(=O)O)c1ccc2c(ccn2C(C)c2ccccc2)c1` (stereo unspecified) yielded a 50% inhibitory concentration (IC50) of 19 nM.

Consider `CCCCCC(c1ccccc1)n1ccc2cc(/C(C)=C/C(=O)Nc3ccccc3OCCCC(=O)O)ccc21` (stereo unspecified), for which the IC50 amounted to 25 nM. In turn, `CCCCC(c1ccccc1)n1ccc2cc(/C(C)=C/C(=O)Nc3ccccc3OCCCC(=O)O)ccc21` (stereo unspecified) displayed an IC50 of 9.8 nM.

In turn, `CCCCC(CC)n1ccc2cc(/C(C)=C/C(=O)Nc3ccccc3OCCCC(=O)O)ccc21` (stereo unspecified) came in with a half-maximal inhibitory concentration (IC50) of 7.1 nM. For `C/C(=C\C(=O)Nc1ccccc1OCCCC(=O)O)c1ccc2c(ccn2C(c2ccccc2)c2ccc(C(F)(F)F)cc2)c1` (stereo unspecified), the 50% inhibitory concentration (IC50) is 8.1 nM. Consider `CCC(C)n1ccc2cc(/C(C)=C/C(=O)Nc3ccccc3OCCCC(=O)O)ccc21` (stereo unspecified), for which the 50% inhibitory concentration (IC50) is given as 67 nM. On to `CCCCCn1ccc2cc(/C(C)=C/C(=O)Nc3ccccc3OCCCC(=O)O)ccc21`, for which the IC50 is reported as 23 nM. With `CCC(c1ccccc1)n1ccc2cc(/C(C)=C/C(=O)Nc3ccccc3OCCCC(=O)O)ccc21` (stereo unspecified), the concentration for half-maximal inhibition (IC50) turned out to be 19 nM.

The compound `CCCC(c1ccccc1)n1ccc2cc(/C(C)=C/C(=O)Nc3ccccc3OCCCC(=O)O)ccc21` (stereo unspecified) came in with a 50% inhibitory concentration (IC50) of 9.1 nM.

For the compound `CCCCCCCn1ccc2cc(/C(C)=C/C(=O)Nc3ccccc3OCCCC(=O)O)ccc21`, the 50% inhibitory concentration (IC50) was 120 nM. In turn, `C/C(=C\C(=O)Nc1ccccc1OCCCC(=O)O)c1ccc2c(ccn2Cc2ccc(C)cc2)c1` yielded an IC50 of 88 nM. In turn, `C/C(=C\C(=O)Nc1ccc(C)cc1OCCCC(=O)O)c1ccc2c(ccn2C(c2ccccc2)c2ccccc2)c1` yielded a half-inhibitory concentration (IC50) of 14 nM. Compound `C/C(=C\C(=O)Nc1ccccc1OCCCC(=O)O)c1ccc2c(ccn2C(C(C)C)C(C)C)c1` gave an IC50 of 14 nM. On the same count and under the same terms, under `CCCC(C(C)C)n1ccc2cc(/C(C)=C/C(=O)Nc3ccccc3OCCCC(=O)O)ccc21` (stereo unspecified) stands 7.2 nM; under `C/C(=C\C(=O)Nc1ccccc1SCCCC(=O)O)c1ccc2c(ccn2C(c2ccccc2)c2ccccc2)c1`, 39 nM. Turning to `C/C(=C\C(=O)Nc1ccccc1OCCCC(=O)O)c1ccc2c(ccn2C(c2ccccc2)C(C)C)c1` (stereo unspecified), the IC50 was found to be 25 nM. On the same count and under the same terms, under `CCCCC(C)n1ccc2cc(/C(C)=C/C(=O)Nc3ccccc3OCCCC(=O)O)ccc21` (stereo unspecified) stands 6 nM.
